Measurements published in ChEMBL document CHEMBL1139860, “Cytotoxic germacranolides and acyclic diterpenoides from the seeds of Carpesium triste” (J Nat Prod, 2007).
Values after ≈ are worked out from the molar mass of the structure shown.

Columns and labels:
Type in all cases: cell-based
[1] = Cytotoxicity against human SMMC7721 cells after 48 hrs; conditions: SMMC-7721, 48 h
Method in brief: (§1)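 SRB assay. Exponentially growing cells were seeded at 5 × 10^3 per well and incubated 24 h, then exposed 48 h to 5-6 concentrations per run, with vincristine sulfate as positive control. Extracted dye absorbance was read at 515 nm. Percent survival was calculated against untreated cells set at 100%. Done in triplicate.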

HL-60 = assay: Cytotoxicity against human HL60 cells after 48 hrs; conditions: HL-60, 48 h; method in brief: as §1
[2] = Cytotoxicity against human L02 cells after 48 hrs; conditions: L02, 48 h; method in brief: as §1

Structure (SMILES) | IC50 [1] [µg/mL] | IC50 (HL-60) [µg/mL] | IC50 [2] [µg/mL]
CC[C@]1(O)C[C@H]2CN(CCc3c([nH]c4ccccc34)[C@@](C(=O)OC)(c3cc4c(cc3OC)N(C=O)[C@H]3[C@@](O)(C(=O)OC)[C@H](OC(C)=O)[C@]5(CC)C=CCN6CC[C@]43[C@@H]65)C2)C1.O=S(=O)(O)O [VINCRISTINE SULFATE] | 26.7 | 11.2 | 28.4
C=C1C(=O)O[C@H]2[C@H]1[C@@H](OC(=O)C(C)C)C(=O)[C@H](C)CCC[C@](C)(O)[C@@H]2OC(=O)C(C)C [INCASPITOLIDE A] | 97.1 (≈ 221 µM) | 11.8 (≈ 26.9 µM) | 86.4 (≈ 197 µM)
C=C1C(=O)O[C@H]2[C@H]1[C@@H](O)[C@H](OC(=O)C(C)C)[C@H](C)CCC(=O)[C@](C)(O)[C@@H]2OC(=O)C(C)C [INCASPITOLIDE D] | 62.5 (≈ 138 µM) | 14.3 (≈ 31.5 µM) | 95.7 (≈ 211 µM)
C=C1C(=O)O[C@H]2[C@H]1[C@@H](OC(=O)/C(C)=C\C)C(=O)[C@H](C)CCC[C@](C)(O)[C@@H]2OC(=O)C(C)C | 46.3 (≈ 103 µM) | 3.4 (≈ 7.55 µM) | 72.4 (≈ 161 µM)
C=C1C(=O)O[C@H]2[C@H]1[C@@H](O)[C@H](OC(=O)CC(C)C)[C@H](C)CCC(=O)[C@](C)(O)[C@@H]2OC(=O)C(C)C | 44.8 (≈ 95.6 µM) | 1.7 (≈ 3.63 µM) | 23.1 (≈ 49.3 µM)
C=C1C(=O)O[C@H]2[C@H]1[C@@H](OC(=O)C(C)C)[C@H](O)[C@H](C)CCC(=O)[C@](C)(O)[C@@H]2OC(=O)C(C)C | 33.5 (≈ 73.7 µM) | 3.2 (≈ 7.04 µM) | 42.3 (≈ 93.1 µM)
C=C1C(=O)O[C@H]2[C@H]1[C@@H](O)[C@H](OC(=O)CC(C)C)[C@H](C)CCC(=O)[C@](C)(O)[C@@H]2OC(=O)C(C)CC (stereo not given in full) | 29.7 (≈ 61.5 µM) | 10.3 (≈ 21.3 µM) | 57.5 (≈ 119 µM)
CC(C)=CC[C@@H](O)[C@@H](C)CCC/C(C)=C/CC/C(C)=C/CO | > 100 | 42.4 (≈ 137 µM) | > 100
CC(=O)OC/C=C(\C)CC/C=C(/CCC[C@H](C)[C@H](O)CC=C(C)C)COC(C)=O | 12.5 (≈ 30.6 µM) | 20.2 (≈ 49.4 µM) | 31.3 (≈ 76.6 µM)
CC(=O)OC/C(=C\CC/C(C)=C/CO)CCC[C@H](C)[C@H](O)CC=C(C)C | > 100 | > 100 | > 100
